Results: ChEMBL document CHEMBL2380302, “Synthesis of 3-O-propargylated betulinic acid and its 1,2,3-triazoles as potential apoptotic agents” (Eur J Med Chem, 2013)
Active and inactive are the calls of the source. The calls are words filed in the database; no cut-off is given here.

Tests used:
SF-295 [1] = assay: Cytotoxicity against human SF295 cells at 30 uM after 48 hrs by SRB assay; type: functional; details: SF-295, 48 h, read-out: GI
SF-295 [2] = assay: Cytotoxicity against human SF295 cells at 10 uM after 48 hrs by SRB assay; type: functional; details: SF-295, 48 h, read-out: GI
THP-1 [3] = assay: Cytotoxicity against human THP1 cells after 48 hrs by SRB assay; type: functional, cell-based; details: THP-1, 48 h
THP-1 [4] = assay: Inhibition of cell invasion in human THP1 cells at 1 to 30 uM after 24 hrs by wound-healing assay; type: functional, cell-based
Outline: (§1)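 THP-1 monolayers (3×10⁵ cells/mL/well) were scratched with a pipette tip and washed three times with PBS. Test samples were added for 24 h, then fresh medium was added until the control wound healed. Wounds were imaged with a 10× objective at 0 h and 24 h. Migration was quantified as the distance between wound edges.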

THP-1 [5] = assay: Inhibition of cell migration in human THP1 cells at 1 to 30 uM after 24 hrs by wound-healing assay; type: functional, cell-based; outline: as §1
SF-295 [6] = assay: Cytotoxicity against human SF295 cells at 50 uM after 48 hrs by SRB assay; type: functional; details: SF-295, 48 h, read-out: GI
A549 [7] = assay: Cytotoxicity against human A549 cells after 48 hrs by SRB assay; type: functional, cell-based; details: A549, 48 h
THP-1 [8] = assay: Cytotoxicity against human THP1 cells at 50 uM after 48 hrs by SRB assay; type: functional; details: THP-1, 48 h, read-out: GI
A549 [9] = assay: Cytotoxicity against human A549 cells at 30 uM after 48 hrs by SRB assay; type: functional; details: A549, 48 h, read-out: GI
HEp-2 [10] = assay: Cytotoxicity against human Hep2 cells at 30 uM after 48 hrs by SRB assay; type: functional; details: HEp-2, 48 h, read-out: GI
SF-295 [11] = assay: Cytotoxicity against human SF295 cells after 48 hrs by SRB assay; type: functional, cell-based; details: SF-295, 48 h
HCT-15 [12] = assay: Cytotoxicity against human HCT15 cells after 48 hrs by SRB assay; type: functional, cell-based; details: HCT-15, 48 h
PC-3 [13] = assay: Cytotoxicity against human PC3 cells at 10 uM after 48 hrs by SRB assay; type: functional; details: PC-3, 48 h, read-out: GI
HCT-15 [14] = assay: Cytotoxicity against human HCT15 cells at 50 uM after 48 hrs by SRB assay; type: functional; details: HCT-15, 48 h, read-out: GI
DU-145 [15] = assay: Cytotoxicity against human DU145 cells at 10 uM after 48 hrs by SRB assay; type: functional; details: DU-145, 48 h, read-out: GI
HL-60 [16] = assay: Cytotoxicity against human HL60 cells at 30 uM after 48 hrs by SRB assay; type: functional; details: HL-60, 48 h, read-out: GI
HL-60 [17] = assay: Cytotoxicity against human HL60 cells at 50 uM after 48 hrs by SRB assay; type: functional; details: HL-60, 48 h, read-out: GI
MCF7 [18] = assay: Cytotoxicity against human MCF7 cells after 48 hrs by SRB assay; type: functional, cell-based; details: MCF7, 48 h
HCT-15 [19] = assay: Cytotoxicity against human HCT15 cells at 30 uM after 48 hrs by SRB assay; type: functional; details: HCT-15, 48 h, read-out: GI
HL-60 [20] = assay: Cytotoxicity against human HL60 cells at 10 uM after 48 hrs by SRB assay; type: functional; details: HL-60, 48 h, read-out: GI
A549 [21] = assay: Cytotoxicity against human A549 cells at 10 uM after 48 hrs by SRB assay; type: functional; details: A549, 48 h, read-out: GI
MCF7 [22] = assay: Cytotoxicity against human MCF7 cells at 50 uM after 48 hrs by SRB assay; type: functional; details: MCF7, 48 h, read-out: GI
HL-60 [23] = assay: Cytotoxicity against human HL60 cells after 48 hrs by SRB assay; type: functional, cell-based; details: HL-60, 48 h
PC-3 [24] = assay: Cytotoxicity against human PC3 cells after 48 hrs by SRB assay; type: functional, cell-based; details: PC-3, 48 h
MCF7 [25] = assay: Cytotoxicity against human MCF7 cells at 10 uM after 48 hrs by SRB assay; type: functional; details: MCF7, 48 h, read-out: GI
THP-1 [26] = assay: Cytotoxicity against human THP1 cells at 30 uM after 48 hrs by SRB assay; type: functional; details: THP-1, 48 h, read-out: GI
MCF7 [27] = assay: Cytotoxicity against human MCF7 cells at 30 uM after 48 hrs by SRB assay; type: functional; details: MCF7, 48 h, read-out: GI
PC-3 [28] = assay: Cytotoxicity against human PC3 cells at 30 uM after 48 hrs by SRB assay; type: functional; details: PC-3, 48 h, read-out: GI
DU-145 [29] = assay: Cytotoxicity against human DU145 cells after 48 hrs by SRB assay; type: functional, cell-based; details: DU-145, 48 h
HEp-2 [30] = assay: Cytotoxicity against human Hep2 cells at 10 uM after 48 hrs by SRB assay; type: functional; details: HEp-2, 48 h, read-out: GI
DU-145 [31] = assay: Cytotoxicity against human DU145 cells at 50 uM after 48 hrs by SRB assay; type: functional; details: DU-145, 48 h, read-out: GI
HL-60 [32] = assay: Induction of apoptosis in human HL60 cells assessed as change in mitochondrial membrane potential after 24 hrs using rhodamine-123 staining by fluorescence based confocal microscopy analysis; type: functional, cell-based
Outline: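 HL-60 cells (6 × 10⁴/mL/well) were treated for 24 h. Rhodamine-123 (1 µM) was added in serum-free medium 30 min before the end, in the dark. Cells were then washed and resuspended in PBS. Fluorescence loss was viewed by confocal microscopy with 488 nm laser excitation. Each experiment was done twice.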

HCT-15 [33] = assay: Cytotoxicity against human HCT15 cells at 10 uM after 48 hrs by SRB assay; type: functional; details: HCT-15, 48 h, read-out: GI
THP-1 [34] = assay: Inhibition of colony formation in human THP1 cells using crystal violet staining after 24 hrs by clonogenic assay; type: functional, cell-based
Outline: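 THP-1 cells from log-phase culture were plated at clonogenic dilution. After 24 h they were treated for 24 h, then incubated for at least six potential divisions (colonies >50 cells). Colonies were fixed and stained with 6% glutaraldehyde plus 0.5% crystal violet for 30 min, washed with water and air-dried.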

CV-1 = assay: Induction of apoptosis in african green monkey CV1 cells assessed as DNA ladder formation at 10 to 60 uM after 24 hrs by DNA agarose gel electrophoresis; type: cell-based; details: chlorocebus aethiops, cv-1, 24 h
Outline: (§2)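 DNA fragmentation assay in HL-60 cells (2 × 10⁶ cells/well) or CV-1 cells, treated for 24 h. Cells were lysed in Tris–HCl pH 8.0/NaCl/EDTA/Triton X-100 with proteinase K (200 µg/mL) at 50 °C for 1 h, then DNase-free RNase for 90 min. DNA was phenol:chloroform extracted and ethanol precipitated. Gels were 1% agarose in TAE at 80 V for 1.5 h. Camptothecin (5 µM, 6 h) served as positive control in HL-60.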

HL-60 [35] = assay: Induction of apoptosis in human HL60 cells assessed as DNA ladder formation at 20 to 30 uM after 24 hrs by DNA agarose gel electrophoresis; type: functional, cell-based; outline: as §2
THP-1 [36] = assay: Cytotoxicity against human THP1 cells at 10 uM after 48 hrs by SRB assay; type: functional; details: THP-1, 48 h, read-out: GI
A549 [37] = assay: Cytotoxicity against human A549 cells at 50 uM after 48 hrs by SRB assay; type: functional; details: A549, 48 h, read-out: GI
HEp-2 [38] = assay: Cytotoxicity against human Hep2 cells at 50 uM after 48 hrs by SRB assay; type: functional; details: HEp-2, 48 h, read-out: GI
HL-60 [39] = assay: Induction of apoptosis in human HL60 cells assessed as DNA ladder formation after 24 hrs by DNA agarose gel electrophoresis; type: functional; outline: as §2
PC-3 [40] = assay: Cytotoxicity against human PC3 cells at 50 uM after 48 hrs by SRB assay; type: functional; details: PC-3, 48 h, read-out: GI
HEp-2 [41] = assay: Cytotoxicity against human Hep2 cells after 48 hrs by SRB assay; type: functional, cell-based; details: HEp-2, 48 h
DU-145 [42] = assay: Cytotoxicity against human DU145 cells at 30 uM after 48 hrs by SRB assay; type: functional; details: DU-145, 48 h, read-out: GI

C=C(C)[C@@H]1CC[C@]2(C(=O)O)CC[C@]3(C)[C@H](CC[C@@H]4[C@@]5(C)CC[C@H](OCc6cn(-c7ccccc7C#N)nn6)C(C)(C)[C@@H]5CC[C@]43C)[C@@H]12
inhibition of growth at 30 µM (SF-295 [1]): 66%
inhibition of growth at 10 µM (SF-295 [2]): 45%
IC50 (THP-1 [3]): 4.5 µM
inhibition (THP-1 [4]): Active
inhibition (THP-1 [5]): Active
inhibition of growth at 50 µM (SF-295 [6]): 71%
IC50 (A549 [7]): 5 µM
inhibition of growth at 50 µM (THP-1 [8]): 92%
inhibition of growth at 30 µM (A549 [9]): 74%
inhibition of growth at 30 µM (HEp-2 [10]): 59%
IC50 (SF-295 [11]): 15 µM
IC50 (HCT-15 [12]): 20 µM
inhibition of growth at 10 µM (PC-3 [13]): 34%
inhibition of growth at 50 µM (HCT-15 [14]): 89%
inhibition of growth at 10 µM (DU-145 [15]): 32%
inhibition of growth at 30 µM (HL-60 [16]): 90%
inhibition of growth at 50 µM (HL-60 [17]): 98%
IC50 (MCF7 [18]): 4.8 µM
inhibition of growth at 30 µM (HCT-15 [19]): 61%
inhibition of growth at 10 µM (HL-60 [20]): 65%
inhibition of growth at 10 µM (A549 [21]): 60%
inhibition of growth at 50 µM (MCF7 [22]): 97%
IC50 (HL-60 [23]): 2.5 µM
IC50 (PC-3 [24]): 14 µM
inhibition of growth at 10 µM (MCF7 [25]): 60%
inhibition of growth at 30 µM (THP-1 [26]): 89%
inhibition of growth at 30 µM (MCF7 [27]): 81%
inhibition of growth at 30 µM (PC-3 [28]): 71%
IC50 (DU-145 [29]): 18 µM
inhibition of growth at 10 µM (HEp-2 [30]): 45%
inhibition of growth at 50 µM (DU-145 [31]): 84%
Activity (HL-60 [32]): Dose-dependent effect
inhibition of growth at 10 µM (HCT-15 [33]): 40%
inhibition (THP-1 [34]): Dose-dependent effect
Activity (CV-1): Non-toxic
Activity (HL-60 [35]): Active
inhibition of growth at 10 µM (THP-1 [36]): 50%
inhibition of growth at 50 µM (A549 [37]): 79%
inhibition of growth at 50 µM (HEp-2 [38]): 68%
Activity (HL-60 [39]): Dose-dependent effect
MED (HL-60 [39]): 20 µM
inhibition of growth at 50 µM (PC-3 [40]): 86%
IC50 (HEp-2 [41]): 12 µM
inhibition of growth at 30 µM (DU-145 [42]): 65%
